Values joined by “and” are separate entries in the source; they are usually repeats but may differ in a detail not shown here. Equal entries are not always repeated.
How the values were obtained:
E. faecium ATCC 700221 = assay: Broth microdilution MIC/MBC, E. faecium; assay type: cell-based, Enterococcus faecium; settings: for MIC E. faecium ATCC 700221: value before the parentheses, two values = two repeats; for MBC E. faecium ATCC 700221: value in parentheses
Summary of the method: (§1)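 CLSI broth microdilution in cation-adjusted Mueller–Hinton broth. Log-phase cultures were diluted to 7.5 × 10^5 CFU/mL, then mixed 1:1 with 2-fold serial dilutions of gold complexes from DMSO or water stocks, in triplicate, and held 37 °C, 18 h, static. MIC: lowest concentration giving >90% inhibition by OD600 against medium-only and bacteria-only wells. […] E. coli ATCC 25922 quality control was checked each run with ciprofloxacin and […].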

[1] = tested on: K. pneumoniae ATCC 700603; assay: Broth microdilution MIC/MBC, K. pneumoniae; assay type: cell-based, Klebsiella pneumoniae; settings: for MIC K. pneumoniae ATCC 700603: value before the parentheses, two values = two repeats; for MBC K. pneumoniae ATCC 700603: value in parentheses; for fold enhancement of activity over auranofin, K. pneumoniae: vs auranofin
Summary of the method: as §1

A. baumannii NCTC 13420 = assay: Broth microdilution MIC/MBC, A. baumannii; assay type: cell-based, Acinetobacter baumannii; settings: for MIC A. baumannii NCTC 13420: value before the parentheses, two values = two repeats; for MBC A. baumannii NCTC 13420: value in parentheses
Log P determination = settings: n-octanol/water, Au by FAAS
A549 cells = assay: Cytotoxicity assay; assay type: cell-based, human; settings: for IC50: read-out: IC50 against A549 cells, means ± SEM from two independent experiments
S. aureus JE2 (USA300) = assay: Broth microdilution MIC/MBC, S. aureus; assay type: cell-based, Staphylococcus aureus; settings: for MIC S. aureus JE2 (USA300): value before the parentheses, two values = two repeats; for MBC S. aureus JE2 (USA300): value in parentheses
Summary of the method: as §1

E. coli ATCC 25922 = assay: Broth microdilution MIC/MBC, E. coli; assay type: cell-based, Escherichia coli; settings: for MBC E. coli ATCC 25922: value in parentheses; for MIC E. coli ATCC 25922: value before the parentheses, two values = two repeats
Summary of the method: as §1

P. aeruginosa NCTC 13437 = assay: Broth microdilution MIC/MBC, P. aeruginosa; assay type: cell-based, Pseudomonas aeruginosa; settings: for MBC P. aeruginosa NCTC 13437: value in parentheses; for MIC P. aeruginosa NCTC 13437: value before the parentheses, two values = two repeats
Summary of the method: as §1

E. cloacae NCTC 13405 = assay: Broth microdilution MIC/MBC, E. cloacae; assay type: cell-based, Enterobacter cloacae; settings: for MIC E. cloacae NCTC 13405: value before the parentheses, two values = two repeats; for MBC E. cloacae NCTC 13405: value in parentheses; for fold enhancement of activity over auranofin, E. cloacae: vs auranofin
Summary of the method: as §1

Gram-negative strains = assay: Broth microdilution, Gram-negative strains taken together; assay type: cell-based; settings: vs auranofin
rat = settings: cited from earlier work
all strains = assay: Broth microdilution, all strains taken together; assay type: cell-based; settings: vs auranofin

SMILES	MIC E. faecium ATCC 700221 (E. faecium ATCC 700221)	MBC E. faecium ATCC 700221 (E. faecium ATCC 700221)	MIC K. pneumoniae ATCC 700603 [1]	MBC K. pneumoniae ATCC 700603 [1]	fold enhancement of activity over auranofin, K. pneumoniae [1]	MIC A. baumannii NCTC 13420 (A. baumannii NCTC 13420)	MBC A. baumannii NCTC 13420 (A. baumannii NCTC 13420)	log P (Log P determination)	IC50 (A549 cells)	MIC S. aureus JE2 (USA300) (S. aureus JE2 (USA300))	MBC S. aureus JE2 (USA300) (S. aureus JE2 (USA300))	MBC E. coli ATCC 25922 (E. coli ATCC 25922)	MBC P. aeruginosa NCTC 13437 (P. aeruginosa NCTC 13437)	MIC E. cloacae NCTC 13405 (E. cloacae NCTC 13405)	MBC E. cloacae NCTC 13405 (E. cloacae NCTC 13405)	fold enhancement of activity over auranofin, E. cloacae (E. cloacae NCTC 13405)	MIC E. coli ATCC 25922 (E. coli ATCC 25922)	MIC P. aeruginosa NCTC 13437 (P. aeruginosa NCTC 13437)	rat acute oral LD50 (rat)	other results
C[PH](C)(C)[Au][S]CCO [Compound 40, (2-Mercaptoethanolato)(trimethylphosphine) Gold(I)]	0.3 µM	0.3 µM	11 µM	23 µM	34	5.7 µM and 6 µM and 3 µM	23 µM	−0.15	35.1 ± 8.9 µM	0.3 µM	0.7 µM	11 µM	91 µM	2.9 µM and 3 µM	3 µM	65				MIC K. pneumoniae [1]: 11 μ/mL
CC[P+](CC)(CC)[Au-][S]CCO [Compound 21, (2-Mercaptoethanolato)(triethylphosphine) Gold(I)]	0.2 µM and 0.3 µM	0.6 µM	20 µM	20 µM	19	10 µM	82 µM	1.19		0.03 µM	0.03 µM	10 µM	41 µM	5 µM and 10 µM	82 µM	19	10 µM	41 µM		fold enhancement of activity over auranofin, Gram-negative strains (Gram-negative strains): 5–19; cytotoxicity relative to auranofin (times less toxic) (A549 cells; A549 cells, vs auranofin): 1.6; fold enhancement of activity over auranofin, P. aeruginosa (P. aeruginosa NCTC 13437; vs auranofin): 9
CCP(CC)CC.[Au+].[Cl-] [Compound 25, (Triethylphosphine)gold Chloride]		0.7 µM	46 µM	46 µM			23 µM	1.74			0.2 µM	23 µM	183 µM	23 µM	23 µM		23 µM	92 µM	79.0 mg/kg	
CC[PH](CC)(CC)[Au][S]c1ccc(N)cc1 [Compound 17, (4-Aminobenzenethiolato)(triethylphosphine) Gold(I)]	0.02 µM	0.1 µM	36 µM	36 µM	10	18 µM	18 µM	1.36			0.07 µM	9 µM	146 µM	36 µM	36 µM		9 µM	146 µM		fold enhancement of activity over auranofin, E. faecium (E. faecium ATCC 700221; vs auranofin): more than 7; fold enhancement of activity over auranofin, all strains (all strains): up to 10
CC(=O)OCC1O[C@@H]([S][Au-][P+](C)(C)C)C(OC(C)=O)[C@@H](OC(C)=O)[C@@H]1OC(C)=O (stereo partly drawn) [Compound 31, (2,3,4,6-Tetra-O-acetyl-1-thio-β-D-glucopyranosato)-(trimethylphosphine) Gold(I)]	0.2 µM and 0.4 µM	0.8 µM	13 µM	13 µM	30		101 µM	0.35	20.6 ± 3.6 µM	0.1 µM	0.2 µM	6 µM	101 µM	3.1 µM and 3 µM	3.1 µM and 3 µM	60 and 61	6 µM	101 µM		
CC[PH](CC)(CC)[Au][S][C@@H]1O[C@H](COC(C)=O)[C@@H](OC(C)=O)[C@H](OC(C)=O)[C@H]1OC(C)=O [Compound 1, (2,3,4,6-Tetra-O-acetyl-1-thio-β-D-glucopyranosato)-(triethylphosphine) Gold(I), reference compound]		0.4 µM	377 µM	377 µM		47 µM	47 µM	0.56	11.3 ± 1.9 µM	0.04 µM	0.09 µM	24 µM	377 µM	189 µM	189 µM		24 µM	377 µM	265 mg/kg	MBC E. faecium (E. faecium ATCC 700221; Table S1): 0.25 µg/mL; MIC E. faecium (E. faecium ATCC 700221; Table S1): 0.12 µg/mL; MIC K. pneumoniae ATCC 700603 ([1]; listed as Auranofin): 377 µM; MBC K. pneumoniae ATCC 700603 ([1]; listed as Auranofin): 377 µM; MBC A. baumannii (A. baumannii NCTC 13420; MIC/MBC): 32 µg/mL; MIC A. baumannii (A. baumannii NCTC 13420; MIC/MBC): 32 µg/mL; MIC A. baumannii NCTC 13420 (A. baumannii NCTC 13420; listed as Auranofin): 47 µM; MBC A. baumannii NCTC 13420 (A. baumannii NCTC 13420; listed as Auranofin): 47 µM; MBC S. aureus (S. aureus JE2 (USA300); Table S1): 0.06 µg/mL; MIC S. aureus (S. aureus JE2 (USA300); Table S1): 0.03 µg/mL; MBC E. coli (E. coli ATCC 25922; MIC/MBC): 16 µg/mL; MIC E. coli (E. coli ATCC 25922; MIC/MBC): 16 µg/mL
